Experiment [1] deals with Cyclin-dependent kinase 5 (Homo sapiens) (UniProt Q00535). Kind of experiment: Inhibition of CDK5 in human SKCO1 cells at 1 uM after 4 hrs using biotin labeled DLKPQNLLINR probe by mass-spectrometric analysis relative to control. Type of experiment: cell-based.
Experiment [2] has as its target Mitogen-activated protein kinase 7 (Homo sapiens) (UniProt Q13164). Kind of experiment: Inhibition of Erk5 in human SKCO1 cells at 1 uM after 4 hrs using biotin labeled DLKPSNLLVNENCELK probe by mass-spectrometric analysis relative to control. In kind it is cell-based.
Experiment [3] addresses Tyrosine-protein kinase Fyn (Homo sapiens) (UniProt P06241). Kind of experiment: Inhibition of FYN in human SKCO1 cells at 1 uM after 4 hrs using biotin labeled QGAKFPIKWTAPEAALYGR probe by mass-spectrometric analysis relative to control. In kind it is cell-based.
Experiment [4] addresses Proto-oncogene tyrosine-protein kinase Src (Homo sapiens) (UniProt P12931). Kind of experiment: Inhibition of SRC in human SKCO1 cells at 1 uM after 4 hrs using biotin labeled QGAKFPIKWTAPEAALYGR probe by mass-spectrometric analysis relative to control. In kind it is cell-based.
Experiment [5] addresses Inhibitor of nuclear factor kappa-B kinase subunit alpha (Homo sapiens) (UniProt O15111). Kind of experiment: Inhibition of IKKa in human SKCO1 cells at 1 uM after 4 hrs using biotin labeled DLKPENIVLQDVGGK probe by mass-spectrometric analysis relative to control. In kind it is cell-based.
For experiment [6], the target named is Mitogen-activated protein kinase 9 (Homo sapiens) (UniProt P45984). Kind of experiment: Inhibition of JNK2 in human SKCO1 cells at 1 uM after 4 hrs using biotin labeled DLKPSNIVVK probe by mass-spectrometric analysis relative to control. In kind it is cell-based.
Experiment [7] deals with Tyrosine-protein kinase Lck (Homo sapiens) (UniProt P06239). Kind of experiment: Inhibition of LCK in human SKCO1 cells at 1 uM after 4 hrs using biotin labeled EGAKFPIKWTAPEAINYGTFTIK probe by mass-spectrometric analysis relative to control. Type of experiment: cell-based.
Experiment [8] deals with Mitogen-activated protein kinase kinase kinase 5 (Homo sapiens) (UniProt Q99683). Kind of experiment: Inhibition of MAP3K5 in human SKCO1 cells at 1 uM after 4 hrs using biotin labeled DIKGDNVLINTYSGVLK probe by mass-spectrometric analysis relative to control. In kind it is cell-based.
The target of experiment [9] is Serine/threonine-protein kinase Nek6 (Homo sapiens) (UniProt Q9HC98). Kind of experiment: Inhibition of NEK6 in human SKCO1 cells at 1 uM after 4 hrs using biotin labeled TVALKK probe by mass-spectrometric analysis relative to control. Type of experiment: cell-based.
Experiment [10] shares this target. Kind of experiment: Inhibition of NEK6 in human SKCO1 cells at 1 uM after 4 hrs using biotin labeled DIKPANVFITATGVVK probe by mass-spectrometric analysis relative to control. In kind it is cell-based.
Experiment [11] has as its target Serine/threonine-protein kinase Nek7 (Homo sapiens) (UniProt Q8TDX7). Kind of experiment: Inhibition of NEK7 in human SKCO1 cells at 1 uM after 4 hrs using biotin labeled DIKPANVFITATGVVK probe by mass-spectrometric analysis relative to control. In kind it is cell-based.
In experiment [12] the target is Mitogen-activated protein kinase 14 (Homo sapiens) (UniProt Q16539). Kind of experiment: Inhibition of p38a in human SKCO1 cells at 1 uM after 4 hrs using biotin labeled DLKPSNLAVNEDCELK probe by mass-spectrometric analysis relative to control. Type of experiment: cell-based. The method, boiled down:
(§1)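 Live SK-CO-1 cells exposed to compound at 1 μM or DMSO for 4 h (KiNativ). Lysates then labeled with lysine-reactive ATP/ADP-biotin probe, and probe-labeled kinase peptides quantified by mass spectrometry. Percent inhibition of probe-dependent recovery calculated relative to DMSO-treated cells.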

For experiment [13], the target named is Cyclin-dependent kinase 16 (Homo sapiens) (UniProt Q00536). Kind of experiment: Inhibition of PCTAIRE1 in human SKCO1 cells at 1 uM after 4 hrs using biotin labeled SKLTDNLVALKEIR probe by mass-spectrometric analysis relative to control. In kind it is cell-based. The method, boiled down:
as §1

Experiment [14] deals with Ribosomal protein S6 kinase alpha-1 (Homo sapiens) (UniProt Q15418). Kind of experiment: Inhibition of RSK1 domain2 in human SKCO1 cells at 1 uM after 4 hrs using biotin labeled DLKPSNILYVDESGNPECLR probe by mass-spectrometric analysis relative to control. In kind it is cell-based.
The test system of the next experiment is SK-CO-1. Kind of experiment: Antiproliferative activity against human SKCO1 cells harboring KRAS G12V mutant after 72 hrs by CellTiter-Glo assay. Type of experiment: functional, cell-based. To be noted: SK-CO-1, 72 h. For orientation: In ATP-based viability assays light output follows the ATP content of the culture.
A further experiment has as its system PANC-1. Kind of experiment: Antiproliferative activity against human PANC1 cells harboring KRAS G12D mutant after 72 hrs by CellTiter-Glo assay. To be noted: PANC-1, 72 h. Type of experiment: functional, cell-based.
A further experiment deals with ASPC1. Kind of experiment: Antiproliferative activity against human AsPC1 cells harboring KRAS G12D mutant after 72 hrs by CellTiter-Glo assay. The conditions noted are these: ASPC1, 72 h. Type of experiment: functional, cell-based.
Another experiment has as its system U-937. Kind of experiment: Antiproliferative activity against human U937 cells at […] to […] nM after 72 hrs by CellTiter-Glo assay. In kind it is functional, cell-based.
Experiment [15] deals with Serine/threonine-protein kinase/endoribonuclease IRE2 (Homo sapiens) (UniProt Q76MJ5). Kind of experiment: Inhibition of IRE2 in human SKCO1 cells at 1 uM after 4 hrs using biotin labeled DLKPGNILITGPDSQGLGR probe by mass-spectrometric analysis relative to control. In kind it is cell-based.
Experiment [16] has as its target Tyrosine-protein kinase JAK1 (Homo sapiens) (UniProt P23458). Kind of experiment: Inhibition of JAK1 domain1 in human SKCO1 cells at 1 uM after 4 hrs using biotin labeled QLASALSYLEDKDLVHGNVCTKNLLLAR probe by mass-spectrometric analysis relative to control. In kind it is cell-based.
For experiment [17], the target named is T1, Dual specificity mitogen-activated protein kinase kinase 5 (Homo sapiens) (UniProt Q13163).
T1 sequence (whole entry): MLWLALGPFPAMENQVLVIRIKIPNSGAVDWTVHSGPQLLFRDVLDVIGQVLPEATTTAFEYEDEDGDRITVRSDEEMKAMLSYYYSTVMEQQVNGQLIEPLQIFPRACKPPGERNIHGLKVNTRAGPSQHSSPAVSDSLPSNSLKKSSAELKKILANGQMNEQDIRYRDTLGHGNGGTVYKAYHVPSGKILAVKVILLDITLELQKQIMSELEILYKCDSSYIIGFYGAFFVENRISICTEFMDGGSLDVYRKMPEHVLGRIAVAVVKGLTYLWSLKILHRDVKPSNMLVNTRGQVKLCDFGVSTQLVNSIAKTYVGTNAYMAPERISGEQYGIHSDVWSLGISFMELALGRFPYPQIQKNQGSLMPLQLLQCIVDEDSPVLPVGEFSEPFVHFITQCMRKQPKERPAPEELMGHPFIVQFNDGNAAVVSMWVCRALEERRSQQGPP
Kind of experiment: Inhibition of MAP2K5 in human SKCO1 cells at 1 uM after 4 hrs using biotin labeled DVKPSNMLVNTR probe by mass-spectrometric analysis relative to control. In kind it is cell-based.

Experiment [18] addresses Phosphatidylinositol 5-phosphate 4-kinase type-2 alpha (Homo sapiens) (UniProt P48426). Kind of experiment: Inhibition of PIP4K2A in human SKCO1 cells at 1 uM after 4 hrs using biotin labeled AKELPTLKDNDFINEGQK probe by mass-spectrometric analysis relative to control. Type of experiment: cell-based.
For the next experiment, the system named is NCI-H23. Kind of experiment: Antiproliferative activity against human NCI-H23 cells harboring KRAS G12C mutant after 72 hrs by CellTiter-Glo assay. In kind it is functional, cell-based. Put shortly:
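NCI-H23 or NCI-H358 cells seeded at 2000 cells/well and grown 48 h before drug. Varying doses were added and cells incubated 72 h. Viability was read as CellTiter-Glo luminescence, and growth-inhibition IC50 was calculated from dose-response curves.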

In ChEMBL document CHEMBL4118021, “Studies of TAK1-centered polypharmacology with novel covalent TAK1 inhibitors” (Bioorg Med Chem, 2017) one finds inhibition, IC50 and Activity data, which are given here for three compounds.

Calls of active or inactive are those of the source. No cut-off for these calls is given here.

Sequence of Serine/threonine-protein kinase Nek6 (Homo sapiens) (Q9HC98 whole entry): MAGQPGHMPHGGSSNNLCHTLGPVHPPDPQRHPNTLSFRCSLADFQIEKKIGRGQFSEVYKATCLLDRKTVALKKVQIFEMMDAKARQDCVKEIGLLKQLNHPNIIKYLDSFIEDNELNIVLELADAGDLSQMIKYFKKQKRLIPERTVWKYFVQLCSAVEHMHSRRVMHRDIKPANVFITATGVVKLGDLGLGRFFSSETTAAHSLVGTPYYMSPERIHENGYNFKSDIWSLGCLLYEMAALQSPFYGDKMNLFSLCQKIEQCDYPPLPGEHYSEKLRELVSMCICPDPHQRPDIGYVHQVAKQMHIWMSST
Sequence of Serine/threonine-protein kinase/endoribonuclease IRE2 (Homo sapiens) (Q76MJ5 35-926 limits assumed): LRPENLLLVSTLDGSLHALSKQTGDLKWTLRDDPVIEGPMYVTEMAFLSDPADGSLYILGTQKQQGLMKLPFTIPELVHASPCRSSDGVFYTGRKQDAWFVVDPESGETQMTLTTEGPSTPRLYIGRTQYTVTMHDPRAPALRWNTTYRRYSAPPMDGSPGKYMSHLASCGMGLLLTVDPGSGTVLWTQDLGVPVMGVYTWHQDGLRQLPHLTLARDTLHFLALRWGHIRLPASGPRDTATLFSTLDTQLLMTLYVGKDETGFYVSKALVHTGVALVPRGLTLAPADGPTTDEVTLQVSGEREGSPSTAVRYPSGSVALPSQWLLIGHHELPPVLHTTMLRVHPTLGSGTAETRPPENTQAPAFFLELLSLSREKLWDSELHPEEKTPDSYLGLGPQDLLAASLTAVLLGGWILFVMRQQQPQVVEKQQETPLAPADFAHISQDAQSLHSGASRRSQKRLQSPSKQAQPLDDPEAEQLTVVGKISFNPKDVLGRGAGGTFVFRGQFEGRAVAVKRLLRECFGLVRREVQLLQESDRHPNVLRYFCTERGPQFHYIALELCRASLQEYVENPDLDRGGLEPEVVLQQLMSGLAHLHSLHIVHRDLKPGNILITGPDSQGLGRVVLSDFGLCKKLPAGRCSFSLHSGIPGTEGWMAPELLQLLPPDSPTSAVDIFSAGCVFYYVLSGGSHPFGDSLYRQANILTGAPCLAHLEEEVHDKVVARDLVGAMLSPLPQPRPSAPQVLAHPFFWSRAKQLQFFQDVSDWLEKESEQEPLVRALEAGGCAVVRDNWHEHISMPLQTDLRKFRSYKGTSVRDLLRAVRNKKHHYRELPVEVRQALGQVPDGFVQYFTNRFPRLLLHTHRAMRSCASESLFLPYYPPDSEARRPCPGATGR
Sequence of Serine/threonine-protein kinase Nek7 (Homo sapiens) (Q8TDX7 whole entry, looked up): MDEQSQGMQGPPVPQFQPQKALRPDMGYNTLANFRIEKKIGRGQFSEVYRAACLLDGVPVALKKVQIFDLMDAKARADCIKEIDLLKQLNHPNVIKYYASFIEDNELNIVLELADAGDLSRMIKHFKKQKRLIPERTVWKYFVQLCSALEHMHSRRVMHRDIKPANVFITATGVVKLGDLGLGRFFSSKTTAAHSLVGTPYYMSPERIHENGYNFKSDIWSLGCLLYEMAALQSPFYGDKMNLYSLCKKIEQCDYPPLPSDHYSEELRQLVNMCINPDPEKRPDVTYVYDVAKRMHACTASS
Sequence of Proto-oncogene tyrosine-protein kinase Src (Homo sapiens) (P12931 2-536 limits assumed): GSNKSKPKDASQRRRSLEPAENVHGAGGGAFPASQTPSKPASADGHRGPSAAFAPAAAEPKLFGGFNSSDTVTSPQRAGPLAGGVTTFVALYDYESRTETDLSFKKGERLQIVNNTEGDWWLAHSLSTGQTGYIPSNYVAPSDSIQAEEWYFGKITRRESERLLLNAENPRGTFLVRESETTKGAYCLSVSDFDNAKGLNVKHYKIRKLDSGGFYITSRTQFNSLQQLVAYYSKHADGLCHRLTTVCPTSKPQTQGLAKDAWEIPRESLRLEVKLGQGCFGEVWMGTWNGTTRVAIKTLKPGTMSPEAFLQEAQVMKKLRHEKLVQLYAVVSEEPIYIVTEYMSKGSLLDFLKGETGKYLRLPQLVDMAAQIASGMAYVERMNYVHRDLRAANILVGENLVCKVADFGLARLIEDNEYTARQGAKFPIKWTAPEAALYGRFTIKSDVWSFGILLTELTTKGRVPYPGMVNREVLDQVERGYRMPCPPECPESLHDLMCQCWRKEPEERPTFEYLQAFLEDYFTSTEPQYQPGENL
Sequence of Mitogen-activated protein kinase 14 (Homo sapiens) (Q16539 whole entry): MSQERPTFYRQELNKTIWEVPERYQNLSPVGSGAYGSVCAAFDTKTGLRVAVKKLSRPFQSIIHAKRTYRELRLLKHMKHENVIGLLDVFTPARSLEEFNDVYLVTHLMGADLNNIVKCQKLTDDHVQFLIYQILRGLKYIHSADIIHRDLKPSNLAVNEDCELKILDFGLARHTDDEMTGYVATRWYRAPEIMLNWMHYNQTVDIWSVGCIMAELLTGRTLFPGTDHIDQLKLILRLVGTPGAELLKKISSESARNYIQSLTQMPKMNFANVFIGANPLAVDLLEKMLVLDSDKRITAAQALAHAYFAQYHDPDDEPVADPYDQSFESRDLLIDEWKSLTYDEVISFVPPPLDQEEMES
Sequence of Cyclin-dependent kinase 16 (Homo sapiens) (Q00536 whole entry): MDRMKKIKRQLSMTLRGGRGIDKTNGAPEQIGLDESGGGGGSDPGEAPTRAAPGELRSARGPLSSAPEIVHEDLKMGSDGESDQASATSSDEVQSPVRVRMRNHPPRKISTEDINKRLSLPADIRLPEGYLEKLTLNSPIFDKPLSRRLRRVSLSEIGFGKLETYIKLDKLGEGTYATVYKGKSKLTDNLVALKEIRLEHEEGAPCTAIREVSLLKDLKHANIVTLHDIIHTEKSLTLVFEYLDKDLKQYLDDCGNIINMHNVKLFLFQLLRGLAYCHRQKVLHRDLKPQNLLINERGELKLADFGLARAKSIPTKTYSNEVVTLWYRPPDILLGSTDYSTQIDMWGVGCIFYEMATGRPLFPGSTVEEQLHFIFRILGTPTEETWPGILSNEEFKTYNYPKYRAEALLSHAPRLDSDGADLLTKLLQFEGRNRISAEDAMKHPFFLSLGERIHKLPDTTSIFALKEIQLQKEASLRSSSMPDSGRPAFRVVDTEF
Sequence of Cyclin-dependent kinase 5 (Homo sapiens) (Q00535 whole entry, looked up): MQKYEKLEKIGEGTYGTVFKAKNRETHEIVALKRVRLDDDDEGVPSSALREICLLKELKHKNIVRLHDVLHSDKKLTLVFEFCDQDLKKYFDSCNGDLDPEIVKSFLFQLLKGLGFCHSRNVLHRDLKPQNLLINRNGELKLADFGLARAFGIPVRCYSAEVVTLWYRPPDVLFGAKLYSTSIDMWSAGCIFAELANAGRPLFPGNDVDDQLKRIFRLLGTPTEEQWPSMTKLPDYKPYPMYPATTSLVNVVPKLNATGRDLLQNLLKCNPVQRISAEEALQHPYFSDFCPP
Sequence of Tyrosine-protein kinase Fyn (Homo sapiens) (P06241 2-537 limits assumed): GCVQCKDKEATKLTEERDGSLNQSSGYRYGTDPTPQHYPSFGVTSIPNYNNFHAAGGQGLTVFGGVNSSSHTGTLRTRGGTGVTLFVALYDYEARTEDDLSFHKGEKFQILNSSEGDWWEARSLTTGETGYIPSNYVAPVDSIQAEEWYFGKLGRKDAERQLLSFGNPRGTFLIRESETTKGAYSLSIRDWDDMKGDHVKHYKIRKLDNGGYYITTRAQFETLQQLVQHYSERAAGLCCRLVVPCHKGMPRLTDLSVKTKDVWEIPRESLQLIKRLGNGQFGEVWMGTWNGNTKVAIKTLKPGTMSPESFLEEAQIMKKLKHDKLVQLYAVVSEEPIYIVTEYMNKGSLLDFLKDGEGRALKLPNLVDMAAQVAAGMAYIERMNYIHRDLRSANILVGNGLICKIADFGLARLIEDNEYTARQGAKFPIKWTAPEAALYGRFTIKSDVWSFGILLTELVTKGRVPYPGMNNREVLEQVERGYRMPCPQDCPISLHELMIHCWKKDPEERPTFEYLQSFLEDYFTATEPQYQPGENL
Sequence of Phosphatidylinositol 5-phosphate 4-kinase type-2 alpha (Homo sapiens) (P48426 whole entry): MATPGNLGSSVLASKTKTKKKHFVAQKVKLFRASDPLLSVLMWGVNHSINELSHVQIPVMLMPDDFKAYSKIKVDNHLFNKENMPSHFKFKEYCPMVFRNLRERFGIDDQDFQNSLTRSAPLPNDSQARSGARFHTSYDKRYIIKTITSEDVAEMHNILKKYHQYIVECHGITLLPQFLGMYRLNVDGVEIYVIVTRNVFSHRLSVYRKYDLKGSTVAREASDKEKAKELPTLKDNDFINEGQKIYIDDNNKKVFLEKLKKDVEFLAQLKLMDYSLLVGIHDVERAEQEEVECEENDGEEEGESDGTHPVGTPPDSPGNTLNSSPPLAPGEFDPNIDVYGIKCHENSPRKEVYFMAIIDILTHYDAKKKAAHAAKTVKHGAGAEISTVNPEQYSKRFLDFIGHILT
Sequence of Tyrosine-protein kinase Lck (Homo sapiens) (P06239 2-509 limits assumed): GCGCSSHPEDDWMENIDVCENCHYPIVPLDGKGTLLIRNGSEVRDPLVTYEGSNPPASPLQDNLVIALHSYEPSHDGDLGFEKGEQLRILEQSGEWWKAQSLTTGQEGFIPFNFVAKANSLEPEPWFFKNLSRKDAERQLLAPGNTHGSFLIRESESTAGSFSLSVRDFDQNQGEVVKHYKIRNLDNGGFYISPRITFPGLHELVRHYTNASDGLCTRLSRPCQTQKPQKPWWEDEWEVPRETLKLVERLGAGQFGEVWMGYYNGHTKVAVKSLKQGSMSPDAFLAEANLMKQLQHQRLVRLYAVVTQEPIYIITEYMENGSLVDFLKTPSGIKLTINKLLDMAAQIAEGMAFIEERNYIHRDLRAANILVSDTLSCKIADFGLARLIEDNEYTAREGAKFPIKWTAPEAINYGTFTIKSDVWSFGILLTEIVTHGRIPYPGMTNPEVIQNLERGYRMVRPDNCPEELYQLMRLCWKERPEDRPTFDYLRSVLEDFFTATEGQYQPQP

Usually inhibition stands for the drop in the measured response relative to a control, in per cent. The IC50 is the point on the concentration scale where inhibition reaches its midpoint. A higher IC50 goes with weaker potency. Regarding `C=CC(=O)Nc1ccccc1Oc1nc(Nc2cnn(CCOC)c2)ncc1Cl`, the inhibition in experiment [1] is 4.2%; in experiment [2], 11.6%; in experiment [3], -0.9%; in experiment [4], -0.9%; in experiment [5] it was 8.1%; in [6], 0.8%. The inhibition in [7] is -2.7%; in experiment [8] it was 10%; in experiment [9], -9.9%; in experiment [10], -0.4%; in experiment [11] it was -0.4%; in experiment [12] it was -3.3%. Besides, the inhibition was -5.2% in experiment [13] and 12.8% in experiment [14]. Also, the IC50 worked out at 318 nM in the experiment with SK-CO-1, 5610 nM in the experiment on PANC-1 and 1340 nM with ASPC1. Besides, in the experiment on U-937, the result was Active.
As for `COc1cc(O)c2c(c1)/C=C/C[C@H](O)[C@H](O)C(=O)/C=C\C[C@H](C)OC2=O`, the inhibition in experiment [1] worked out at 2.1%; in experiment [2] it was 12.4%; in [3] it was 8.5%; in [4], 8.5%; in [15], 21.4%; in experiment [16], 21.6%. Also, the inhibition is 86.8% in experiment [17]; -9.7% in [9]; 4.9% in experiment [10]; 4.9% in experiment [11]; 16.1% in experiment [18]; 6.4% in experiment [14]. For the same compound, the IC50 with SK-CO-1 was determined as 250 nM; with PANC-1 it was 2500 nM; in the experiment with ASPC1 it was 6020 nM; with NCI-H23 (NCI-H23, 72 h), 1000 nM.
For `C=CC(=O)Nc1ccccc1Nc1nc(Nc2ccc(N3CCN(C)CC3)cc2)ncc1Cl`, the inhibition in [5] is 4.9%; in experiment [15], 6.9%; in [16] it was 64.7%; in [6], 70%; in [7] it was 0%; in experiment [17], 38.1%. The inhibition in experiment [8] was 25.5%; in experiment [12] it was -7.7%; in [13] it was -8%; in [18] it was 2%. The result in the experiment on NCI-H23 and in the experiment on U-937 was Active.
